Data on six compounds can be found in paper PMC3227417 (Cancer prevention research (Philadelphia, Pa.), 2009).

Like-named read-outs stand apart in the source and are kept apart here.

The subject of data set [1] is human HT-29 colon tumor xenograft. Briefly: HT-29 colon tumor xenograft, treatment of established tumors. The class given is in vivo, mice. To be noted: for median number of days to reach a tumor weight of 2,000 mg: control 42.8 days; for median number of days to reach a tumor weight of 3,000 mg: control 52.2 days.
The target of the next data set is T1, purified ovine COX-2 (Ovis aries, UniProt P79208).
T1 sequence (P79208 17-603): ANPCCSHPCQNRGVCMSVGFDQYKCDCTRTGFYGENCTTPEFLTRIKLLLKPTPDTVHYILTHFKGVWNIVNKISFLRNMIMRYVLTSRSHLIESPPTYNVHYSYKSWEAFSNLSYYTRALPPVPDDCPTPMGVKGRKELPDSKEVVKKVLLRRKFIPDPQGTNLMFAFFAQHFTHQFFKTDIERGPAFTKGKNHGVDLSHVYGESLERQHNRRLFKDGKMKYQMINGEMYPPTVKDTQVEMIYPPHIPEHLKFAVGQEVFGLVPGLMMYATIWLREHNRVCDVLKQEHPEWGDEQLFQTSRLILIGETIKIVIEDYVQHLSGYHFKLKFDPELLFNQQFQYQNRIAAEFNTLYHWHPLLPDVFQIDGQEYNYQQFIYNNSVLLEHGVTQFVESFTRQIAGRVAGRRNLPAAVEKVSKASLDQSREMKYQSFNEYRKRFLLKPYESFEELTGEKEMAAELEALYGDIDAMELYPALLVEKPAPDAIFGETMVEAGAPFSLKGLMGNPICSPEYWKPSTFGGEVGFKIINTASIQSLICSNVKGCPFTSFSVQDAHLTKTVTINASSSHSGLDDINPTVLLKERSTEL
Briefly: COX-2 colorimetric enzyme assay with purified isozyme. It counts as biochemical.

Data set [2] has as its system HT-29 colon tumor cells. Briefly: Growth assay. The class given is cell-based, human. To be noted: for continuous treatment required to reach maximum potency of growth inhibition: HT-29 time course. An outline of the steps:
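HT-29 cells were grown in RPMI 1640 with 5% FBS at 37°C under 5% CO2, using only cultures with >95% viability. Cells were seeded at 5,000/well, left 16 h, then treated continuously for 72 h at 37°C. Viable cell number was read as ATP luminescence (CellTiterGlo). A time course experiment used the same read-out. Mean, SE shown.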

The subject of data set [3] is HT-29 colon tumor cells. Briefly: TUNEL apoptosis assay. The class given is cell-based, human. Particulars: 24 hours, vehicle 2.3%. A digest of the protocol: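 HT-29 cells were seeded at 2 × 10^6 per 10 cm dish and grown 48 h. Medium was then replaced with test compound or vehicle for 24 h. Cells were fixed in 4% formalin on ice for 15 min. Strand breaks were labelled with BrdUrd, detected with anti-BrdUrd Alexa Fluor 488, and nuclei stained with propidium iodide. TUNEL-positive percentage was read by flow cytometry (≥10,000 events). Mean ± SE.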

In the next data set the target is T2, purified ovine COX-1 (Ovis aries, UniProt P05979).
T2 sequence (P05979 25-600): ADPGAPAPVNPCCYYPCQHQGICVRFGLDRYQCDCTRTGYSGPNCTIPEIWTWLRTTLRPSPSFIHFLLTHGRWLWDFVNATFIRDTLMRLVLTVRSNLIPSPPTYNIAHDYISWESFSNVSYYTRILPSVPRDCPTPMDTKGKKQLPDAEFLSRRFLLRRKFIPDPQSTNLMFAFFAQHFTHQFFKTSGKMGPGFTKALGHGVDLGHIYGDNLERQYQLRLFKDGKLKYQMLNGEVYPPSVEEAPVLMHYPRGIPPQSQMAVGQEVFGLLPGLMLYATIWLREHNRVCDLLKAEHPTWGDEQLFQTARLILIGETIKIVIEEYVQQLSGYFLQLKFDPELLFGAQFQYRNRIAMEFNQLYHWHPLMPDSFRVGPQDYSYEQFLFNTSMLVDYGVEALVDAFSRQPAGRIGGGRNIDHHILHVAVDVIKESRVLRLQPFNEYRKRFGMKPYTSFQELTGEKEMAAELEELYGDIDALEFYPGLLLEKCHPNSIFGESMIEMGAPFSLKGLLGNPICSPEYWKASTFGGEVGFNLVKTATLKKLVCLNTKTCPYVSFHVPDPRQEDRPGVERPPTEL
Briefly: COX-1 colorimetric enzyme assay with purified isozyme. It counts as biochemical.

Data set [4] is described as follows: Pharmacokinetic study, plasma levels after single gastric gavage. The class given is in vivo, mice. To be noted: for plasma level: mice, ± SD.
The subject of another data set is NCr-nu/nu mice. The class given is in vivo.
Data set [5] has as its system caspases 3 and 7 activity in HT-29 colon tumor cells. Briefly: Caspase-Glo 3/7 apoptosis assay. The class given is cell-based, human. To be noted: HT-29, 25 µmol/L. An outline of the steps: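 HT-29 cells were seeded at 10,000/well and grown 18–24 h before treatment. Treatment lasted 2–8 h: time course at 25 µmol/L, and dose-response at 5 h exposure. Caspase 3/7 activity was read as luminescence from substrate cleavage (Caspase-Glo 3/7).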

In data set [6] the test system is human HT-29 colon tumor xenograft. Briefly: HT-29 colon tumor xenograft, treatment from day of tumor implantation. The class given is in vivo.
For data set [7], the system named is HT-29 colon tumor cells. Briefly: Proliferation assay. The class given is cell-based, human. To be noted: read-out: IC50 to inhibit DNA synthesis (3H-thymidine incorporation); HT-29, 72 h of treatment.
Where [8] appears, read: read-out: COX-2 IC50, purified COX-2 isozyme, arachidonic acid, 25°C, 5 min.
[9] abbreviates: 250 mg/kg twice daily gastric gavage, 55 days.
Setting [10] is: read-out: COX-1 IC50, purified COX-1 isozyme, arachidonic acid, 25°C, 5 min.
[11] abbreviates: purified COX-2 isozyme, arachidonic acid, 25°C, 5 min.
The mark [12] stands for this setting: purified COX-1 isozyme, arachidonic acid, 25°C, 5 min.

`CCc1c2c(nc3ccc(OC(=O)N4CCC(N5CCCCC5)CC4)cc13)-c1cc3c(c(=O)n1C2)COC(=O)[C@]3(O)CC.Cl` [Camptosar, irinotecan HCl]: in [1], the “median number of days to reach a tumor weight of 2,000 mg” value is given as 48.2 days and the “median number of days to reach a tumor weight of 3,000 mg” value was determined as 58.7 days.
At purified ovine COX-2, `CS(=O)(=O)c1ccc(C2=C(c3ccccc3)C(=O)OC2)cc1` [Rofecoxib] displayed an IC50 of 2.7 µM.
In the case of `CSc1ccc(/C=C2/C(C)=C(CC(=O)O)c3cc(F)ccc32)cc1` [SS, sulindac sulfide], in the data set on HT-29 colon tumor cells [2], the “continuous treatment required to reach maximum potency of growth inhibition” value was ~ 2 days. For the same compound, the “percentage of apoptotic cells (TUNEL)” value with HT-29 colon tumor cells [3] (HT-29, 100 µmol/L) is reported as 7.1%; in the data set on HT-29 colon tumor cells [3] (HT-29, 200 µmol/L), 49.9%. The compound further returned an IC50 against purified ovine COX-1 of 1.8 µM.
`CSc1ccc(/C=C2/C(C)=C(CC(=O)NCCN(C)C)c3cc(F)ccc32)cc1` [SSA]: the plasma half-life in [4] (mouse, in vivo, po, 200 mg/kg) amounted to 9.9 h. In addition, the IC50 is 164 µM at purified ovine COX-2 (setting [8]), 1.2 µM in the data set with HT-29 colon tumor cells [7] and more than 300 µM at purified ovine COX-1 (setting [10]). For the same compound, the tolerated dosage entry in the data set with NCr-nu/nu mice (mouse, in vivo) is “up to 300 mg/kg”. Further, the “increase in potency compared with SS (growth inhibition)” value with HT-29 colon tumor cells [2] (HT-29 cell line) is reported as approximately 40 fold. For the same compound, the “continuous treatment required to reach maximum potency of growth inhibition” value in the data set on HT-29 colon tumor cells [2] was ~ 2 days. In data set [5], the “optimum treatment time for caspase induction” value is given as ~ 4 hours. Also, in [1], the “median number of days to reach a tumor weight of 2,000 mg” value turned out to be 40.8 days. Also, in data set [1], the “median number of days to reach a tumor weight of 3,000 mg” value is on record as 53.2 days. Further, the “mean body weight loss averaged over the duration of treatment” value in data set [6] (setting [9]) is listed as 1.1%. Also, the “mean body weight loss on any given day” value in data set [6] (setting [9]) is on record as not above 6%. In addition, the mean tumor weight in [6] (day 55, 250 mg/kg twice daily, control 2,534 mg) is listed as 1,141 mg. Moreover, the “percentage of apoptotic cells (TUNEL)” value in the data set with HT-29 colon tumor cells [3] (HT-29, 10 µmol/L) came out at 3.6%; in the data set on HT-29 colon tumor cells [3] (HT-29, 25 µmol/L) it was 10.2%; in the data set on HT-29 colon tumor cells [3] (HT-29, 50 µmol/L) it was 91.8%.
In the case of `CC1=C(CC(=O)O)c2cc(F)ccc2/C1=C\c1ccc(S(C)(=O)=O)cc1` [Sulindac sulfone, sulindac sulfone], the IC50 on purified ovine COX-2 and at purified ovine COX-1 was more than 300 µM in each case. Further, the “COX-2 IC50” value on purified ovine COX-2 (setting [11]) was “lack both COX-1 and COX-2 inhibitory activity”. Besides, on purified ovine COX-1 (setting [12]), the “COX-1 IC50” value was “lack both COX-1 and COX-2 inhibitory activity”.
For the compound `CC1=C(CC(=O)O)c2cc(F)ccc2/C1=C\c1ccc([S+](C)[O-])cc1` (stereo not drawn) [Sulindac sulfoxide, sulindac], the plasma level in [4] (1 h post gastric gavage of SSA (200 mg/kg)) is 50 ± 40 nM; in data set [4] (2 h post gastric gavage of SSA (200 mg/kg)) it was 60 ± 10 nM; in data set [4] (4 h post gastric gavage of SSA (200 mg/kg)) it was 50 ± 10 nM; in [4] (8 h post gastric gavage of SSA (200 mg/kg)) it was 50 ± 14 nM; in [4] (16 h post gastric gavage of SSA (200 mg/kg)), “BLD”; in [4] (24 h post gastric gavage of SSA (200 mg/kg)) it was “BLD”. For the same compound, the “COX-2 IC50” value at purified ovine COX-2 (setting [11]) is “lack both COX-1 and COX-2 inhibitory activity”. The IC50 on purified ovine COX-2 (setting [8]) is more than 300 µM; in the data set on HT-29 colon tumor cells [7], 222 µM; on purified ovine COX-1 (setting [10]), more than 300 µM. In the data set with NCr-nu/nu mice (mice, once daily gastric gavage, 20 days of treatment), the tolerated dosage is recorded as not above 50 mg/kg. The “COX-1 IC50” value on purified ovine COX-1 (setting [12]) is “lack both COX-1 and COX-2 inhibitory activity”.
